Shown are actives, neighbours in structure and some others; about 1.8% of the full set was active somewhere.
STEP block: inhibitors of human striatal-enriched phosphatase STEP. P54829. AID 588621. recombinant STEP, OMFP fluorogenic substrate, fluorescence. 360,000 tested, 0.25% active. inhibition, % at 20 µM;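 active means inhibition at 20 µM, scaled per plate between control wells, above about 37%, limit read from the data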;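 further: 0% = DMSO with enzyme and substrate and 100% = substrate only without enzyme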
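Assay system: isolated STEP enzyme / Timing: 20 min at room temperature, dark / Doses: 20 µM, 1% DMSO / Technique: fluorescence intensity, excitation 480 nm, emission 540 nm / Reagent: fluorogenic phosphatase substrate OMFP at 25 µM final / Measure: percent inhibition scaled to no-enzyme and uninhibited-enzyme controls, plate-pattern corrected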
DNMT1 inh: DNMT1 (human) enzyme inhibition; DNMT1 molecular beacon, Hinp1I cleavage, fluorescence; inhibition (reported as % activation of signal), % at 10 µM; 360,000 tested, 0.83% active; AID 588458; in the data active means inhibition above about 50%
HKDC1 inhibitor: blocks human hexokinase HKDC1 activity; inhibition, % at 20 µM; recombinant HKDC1, G6PDH/diaphorase resazurin coupled fluorescence; Q2TB90; AID 493160; 340,000 tested, 0.16% active;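 active means inhibition above about 35% when tested at 20 µM, limit read from the data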;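 further: plate controls were DMSO wells with enzyme for no effect and DMSO wells lacking enzyme for full effect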
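System: Recombinant HKDC1 hexokinase | Amount: HKDC1 at 5 µg/mL | Reagent: Glucose with 1 mM ATP | Doses: Single 20 µM dose | Incubation: Reaction time 90 min, room temperature, protected from light | Signal: Coupled resazurin fluorescence, excitation 525 nm, emission 613 nm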
SUMO1 PPI mod: SUMO1-SIM interaction modulation. AID 602429. 360,000 tested, 0.33% active. P63165. SUMO1 binding to a labelled peptide, TR-FRET, 1 h. inhibition, % at 20 µM; in the data active means inhibition above about 37%
Target sequence (P63165 whole entry, looked up): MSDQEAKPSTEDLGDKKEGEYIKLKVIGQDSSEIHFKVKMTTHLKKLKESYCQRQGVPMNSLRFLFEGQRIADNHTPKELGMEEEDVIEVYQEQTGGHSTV
LMPTP block: LMPTP (human) inhibition; recombinant LMPTP-A, OMFP fluorogenic substrate, fluorescence intensity; inhibition, % at 20 µM; 360,000 tested, 0.22% active;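 active means compounds that cut the enzyme signal by at least half of the control window in the single-dose screen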;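 further: plate controls were DMSO wells with enzyme plus substrate for no effect and substrate without enzyme for full effect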
Target sequence (P24666 whole entry, looked up): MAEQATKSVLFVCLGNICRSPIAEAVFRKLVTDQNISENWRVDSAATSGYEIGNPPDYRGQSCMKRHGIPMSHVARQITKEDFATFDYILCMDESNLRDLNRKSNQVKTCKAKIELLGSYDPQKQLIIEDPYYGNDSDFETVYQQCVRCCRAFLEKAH
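Test system: LMPTP-A phosphatase enzyme. Amount: LMPTP-A at 0.625 nM final in the reaction. Reagent: OMFP substrate, 400 µM final. Times: 50 min at room temperature. Signal: endpoint fluorescence intensity from OMFP dephosphorylation. Read-out basis: % inhibition. Benchmarks: no-enzyme and uninhibited controls.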
Scp-1 inhibitor: Scp-1 (human) phosphatase inhibition | Q9GZU7 | Recombinant Scp1, phosphopeptide, malachite green phosphate absorbance | inhibition, % at 20 µM | 340,000 tested, 0.88% active | AID 493091;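 active means inhibition above about 50% at 20 µM, limit read from the data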;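 further: plate controls were DMSO wells with enzyme for no effect and wells lacking enzyme for full effect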
Target sequence (Q9GZU7 76-261 limits assumed): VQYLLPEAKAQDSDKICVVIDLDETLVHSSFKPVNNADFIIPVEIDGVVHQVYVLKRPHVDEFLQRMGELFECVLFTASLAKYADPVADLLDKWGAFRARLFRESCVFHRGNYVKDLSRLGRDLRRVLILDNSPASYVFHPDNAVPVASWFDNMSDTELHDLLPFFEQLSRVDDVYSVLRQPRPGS
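System: SCP-1 catalytic domain; Reagent: Phospho 17-mer peptide substrate; Doses: one concentration, 20 µM, with 1.0% DMSO; Incubation: 45 min room-temperature reaction, 5 min colour, 30 min stabiliser; Signal: Phosphate-binding colour reagent, absorbance read at 630 nm.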
Beacon interf DR: beacon fluorescence artifact, dose response counter-screen; shares compounds with DNMT1 inh; molecular beacon fluorescence, spectral interference counter-screen; IC50, µM; 200 tested, under 10 active; AID 602382; call rule not given here
DNMT1 inh conf: DNMT1 inhibition confirmation, single concentration | 2,300 tested, 8% active | inhibition, % at 10 µM | DNMT1 molecular beacon HinP1I cleavage, fluorescence | shares compounds with DNMT1 inh;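 active means average inhibition of at least 30% in the single-concentration confirmation test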
Beacon interf: counter-screen for DNMT1 inhibitors: spectral interference | shares compounds with DNMT1 inh | DNMT1 molecular beacon spectral interference counterscreen, fluorescence 485/520 | activation (fluorescence interference), % at 10 µM | 2,300 tested, 1% active | AID 602387;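 active means activation of at least 30% at 10 µM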;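 further: DNMT1 catalytic domain with a HinP1I cleavage step and a FAM/dabcyl DNA beacon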
Starred values were filed as active, the others as inactive; . = no result given.

SMILES	STEP block	DNMT1 inh	HKDC1 inhibitor	SUMO1 PPI mod	LMPTP block	Scp-1 inhibitor	DNMT1 inh conf	Beacon interf	others
COc1cccc(-c2cccc3c2NC(=O)C3(C)Cc2ccccc2F)c1 (centres undefined)	2	6	.	1	2	.	.	.
Cc1cc(/C=C2\SC(=S)NC2=O)c(C)n1C1CC1	1	66*	5	10	3	-5	5	2
O=C(NCCO)c1ccc2nc(-c3ccco3)c(-c3ccco3)nc2c1	6	58*	17	44*	6	31	3	2
O/N=C/c1cn(-c2ccccc2)nc1-c1cccnc1	-1	1	1	1	0	4	.	.
COc1ccc(C2=NN(c3nc(-c4ccccc4)c(CC(=O)O)s3)C(c3ccco3)C2)cc1 (centres undefined)	-1	56*	13	4	2	10	4	1
NC(=O)c1sc2nc(-c3ccco3)ccc2c1N	10	98*	9	37	13	4	5	5
Cc1ccc(C)c(SCC(=O)NC(=O)NC2CCCC2)c1	-1	74*	5	-2	1	-1	2	3
CCOc1ccc(Cl)cc1-c1cc(C(=O)NC2CCCCC2)[nH]n1	0	74*	.	10	2	.	1	1
Cc1c(-c2ccccc2)cnc2c(C)cccc12	0	0	-1	5	1	-8	.	.
CCOc1cccc(C(=O)Nc2ccc(N3CCN(S(C)(=O)=O)CC3)cc2)c1	-3	14	2	0	2	5	.	.
N#Cc1ccsc1NC(=O)C1=COCCO1	0	6	2	19	8	1	.	.
COc1cccc(=O)c2c(C)n(CC(=O)c3ccccc3)c(C)c12	4	63*	-1	5	18	18	0	1
CCc1nnc(NC(=O)c2oc3cc(C)c(C)cc3c2C)s1	1	53*	-9	-3	-1	-2	1	-1
COC(=O)[C@]12CCCCC=C1N(Cc1cccc3ccccc13)C(=O)[C@H](CC(=O)N1CCCCC1)C2	.	.	.	3	-1	.	.	.
COc1ccc(-c2nn(-c3ccccc3)cc2/C=C2/SC(=S)N(CCC(=O)O)C2=O)cc1	18	75*	11	11	0	85*	89*	-6	Beacon interf DR=>99
Cc1cccc(C(=O)Nc2ccc(C(=O)N/N=C/c3cccnc3)cc2)c1	-3	1	-2	3	-1	-8	.	.
Cc1ccc(NC(=O)CSc2ncccc2C(=O)Oc2cccc([N+](=O)[O-])c2)cc1Cl	24	53*	-2	6	44	41	4	-1
CC(=O)c1c(C)[nH]c(C(=O)Nc2cccc3ccccc23)c1C	0	0	6	-17	0	-6	.	.
COC(=O)\C(C(C)=O)=C(/C=C/C=C/C=C/N(C)C)N(C)C	10	109*	8	-2	1	74*	37*	19	Beacon interf DR=>99
Cc1c(C(N)=O)sc2ncn(CC(=O)OC(C)C)c(=O)c12	-4	78*	-1	2	-1	-5	2	6
Clc1ccccc1-c1ccc2nccn2c1	2	2	.	5	0	.	.	.
O=C(C[C@H]1C(=O)N(Cc2ccccc2)C[C@@H]1Cc1ccccc1)Nc1ccc(Br)cc1	-2	-4	.	5	2	.	.	.
CCc1ccc(-c2cc(C(F)(F)F)n3nc(C(=O)Nc4cnn(Cc5ccc(C)cc5)c4)cc3n2)s1	20	56*	1	-5	3	-4	0	-7
Cc1ccccc1OCc1nnc(SCC(=O)Nc2ccc3nc(SCC(=O)Nc4ccccc4)sc3c2)n1C	0	56*	-5	2	1	-1	2	-1
O=C(CCCSc1nc2ccccc2[nH]1)NC1CCCCC1	0	7	-8	-4	-1	4	.	.
SMILES	STEP block	DNMT1 inh	HKDC1 inhibitor	SUMO1 PPI mod	LMPTP block	Scp-1 inhibitor	DNMT1 inh conf	Beacon interf	others
CC1=C(C(=O)N2CCOCC2)CC(CC(=O)NC2CCCC2)C(=O)N1Cc1ccccc1 (centres undefined)	-1	8	.	1	-1	.	.	.
N#Cc1ccccc1/C=N/Nc1nc(-c2ccccc2)c2cc(Cl)ccc2n1	2	66*	0	-6	11	9	4	-3
O=C(NCc1cccc(F)c1)Nc1nnc([C@H]2C[C@H](O)[C@@H](CO)O2)s1	0	4	.	5	-2	.	.	.
Nc1nc2cc(Cl)c(Br)cc2o1	2	-1	0	7	0	-5	.	.
Cn1ccsc1=NC(=O)c1ccc([N+](=O)[O-])o1	36	59*	1	-19	2	65*	3	0
O=C(Cn1c2ccccc2c(=O)c2cc([N+](=O)[O-])ccc21)Nc1ccccc1Cl	8	56*	-1	-12	18	36	4	-5
CN(CCc1ccccc1)C(C(=O)Nc1ccc2c(c1)OCCO2)C1CC1 (centres undefined)	-1	3	.	-2	-1	.	.	.
NC(=O)CC(NC(=O)Cc1ccc(Cl)cc1)c1ccc(N2CCC(Cc3ccccc3)CC2)c([N+](=O)[O-])c1 (centres undefined)	-1	71*	-2	-4	1	0	1	2
CCc1nc2ccc(C(=O)Nc3cccc(OCC(=O)N(C)C)c3)cn2c1N(C)C(=O)c1cccc(OC)c1	-1	0	.	9	0	.	.	.
CN(C(=O)COC(=O)c1ccccc1Cc1ccccc1)c1c(N)n(Cc2ccccc2)c(=O)[nH]c1=O	-1	89*	1	-1	1	-1	0	3
CCN1C(=O)[C@@H]2Cc3c([nH]c4ccccc34)C(c3cc(OC)c(OC)c(OC)c3)N2C1=S (some centres undefined)	-14	-1	-4	-2	4	-8	.	.
COc1cccc2c1OCC(C(=O)O)C2 (centres undefined)	-1	53*	-13	-2	-1	-1	3	3

Compound activity as filed in PubChem.
